Only some compounds are listed: those with a hit (about 2.3% of all), similar ones and a draw of the others.
Yeast superoxide – caloric restriction mimetics inhibiting age-related superoxide in yeast; S. cerevisiae aged cells, superoxide DHE fluorescence; hits give low values; superoxide response (% of plate mean), % at 10 µM; 330,000 tested, 0.18% active;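 active = superoxide response under a set limit, about three screen SD below normal, cut at about 65% in these data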;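 also: yeast aged for seven days with compound at 30 °C before DHE staining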
TRPC6 activator – activators of mouse TRPC6 channel; HEK293-TRPC6 membrane potential dye fluorescence; hits give high values; Q61143; 310,000 tested, 0.13% active; B-score at 10 µM;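 active = B-score of the integrated fluorescence ratio above library mean plus 3 SD, and starting fluorescence ratio within library mean plus 5 SD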;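 also: higher score means more depolarization so channel activation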
TRPC4 block – blocks the mouse TRPC4 cation channel; Q9QUQ5; HEK293 TRPC4beta/mu-opioid, DAMGO-evoked Fluo4 calcium flux; hits give low values; B-score at 10 µM; 300,000 tested, 0.39% active;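 active = B-score over 3 SD under the library average, no early fluorescence shift, positive overall ratio signal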
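Assay system: TRPC4beta/mu-opioid receptor HEK293 cell line; compound dosing: single concentration per test compound; detection: Fluo4 Ca2+ flux fluorescence; evaluation: per-well B score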
TRPC6 inh – blocks the mouse TRPC6 cation channel. HEK293-TRPC6, membrane potential dye, ACh-evoked depolarization; hits give low values. B-score at 10 µM. 310,000 tested, 1.1% active;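 active = B-score under library mean minus 3 SD, initial fluorescence not abnormally high, positive integrated signal ratio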;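 also: B-score derived from integrated fluorescence ratio over the kinetic read; more negative B-score means stronger inhibition of depolarization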
TRPC4 agonist – activators of mouse TRPC4 channel. HEK293 TRPC4beta/mu-opioid, Fluo4 calcium fluorescence; hits give high values. B-score at 10 µM. 310,000 tested, 0.49% active. Q9QUQ5;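 active = B-score above 5 SD of library B-scores, and initial fluorescence ratio not above library mean plus 5 SD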;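 also: positive B-score marks a calcium rise read as TRPC4 activation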
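Technique: kinetic Fluo4 calcium fluorescence; Test system: TRPC4beta and mu-opioid receptor HEK293 stable cells; Measure: B-scored integrated calcium fluorescence ratio; Benchmarks: low control buffer alone, high control maximal DAMGO; Schedule: 45 min room-temperature Fluo4 loading, 110 s read.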
TRPC4 potent – allosteric potentiators of mouse TRPC4 channel. B-score at 10 µM. HEK293 TRPC4beta/mu-opioid, DAMGO EC20, Fluo-4 Ca2+ flux; hits give high values. 310,000 tested, 0.42% active. AID 2227;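 active = B-score of calcium response area above 5 SD of library B-scores, with initial fluorescence ratio within 5 SD of library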
Of the large screens only hits and unclear results are named; the others gave an inactive call.

Cc1nn(C(=O)c2cccnc2)c(C)c1Sc1ccccc1	TRPC4 block -6
O=C(O)c1ccc[n+](Cc2ccc([N+](=O)[O-])cc2)c1	none
CC[n+]1c(C=C2C=C(C)OC(C)=C2)sc2ccccc21	TRPC4 block -8 (no result: Yeast superoxide)
c1ccc(-c2cnc(SCCN3CCOCC3)n2CC2CCCO2)cc1 (centres undefined)	TRPC4 block -5
Cc1[nH]c2ccccc2c1CN1CCC(Cc2ccccc2)CC1	TRPC4 agonist 67
CCN(CC)C(=O)c1sc2nc(-c3ccccn3)[nH]c(=O)c2c1C	TRPC4 agonist 68
CCOC(=O)CSc1nnc2n(C3CCCCC3)c(=O)c3c4c(sc3n12)CCCC4	none
N#Cc1c(NCCCO)nc(-c2ccccc2)c2c1CCCC2	TRPC4 agonist 49
O=C(NNC1=C(C(=O)C(F)(F)F)CCC1)c1cccc(O)c1	none
Clc1ccccc1-c1csc(Nc2cccnc2)n1	none
Cc1cccn2c(=O)c3cc(C(=O)NCc4ccco4)c(=N)n(CCOCCO)c3nc12	none
NS(=O)(=O)c1ccc(CCNC(=O)c2ccc3nccnc3c2)cc1	none (no result: TRPC6 activator, TRPC4 block, TRPC6 inh, TRPC4 agonist, TRPC4 potent)
COc1ccc(CC(O)CC2c3c(cc4c(c3OC)OCO4)CCN2C)cc1 (centres undefined)	TRPC4 block -6, TRPC4 agonist 58
N#CC1=C(N)C(C#N)(C#N)C(c2cccnc2)C2CC(c3ccccc3)CC=C12 (centres undefined)	TRPC4 potent 36
CC1(c2ccc(OC(F)F)cc2)NC(=O)N(CC(=O)Nc2cccnc2Cl)C1=O (centres undefined)	TRPC4 agonist 62
C=CCn1c(NCc2ccco2)nc2ccccc21	TRPC4 potent 34
COc1ccc(C(=O)NC(=S)Nc2cccnc2)cc1[N+](=O)[O-]	Yeast superoxide 47.9
Cc1nc2c3cc(Cl)ccc3n(CCN3CCCCC3)c2s1	TRPC4 block -6
COc1ccc(OC)c(-n2nnnc2SCC(=O)Nc2ccccc2N2CCOCC2)c1	none
CC(C)CN(CC(C)C)CC(O)COc1ccc([N+](=O)[O-])cc1 (centres undefined)	none
O=c1c(Cc2ccc(F)cc2)c(O)ccn1CCc1cnc[nH]1	TRPC4 agonist 108
C=Cc1ccc(COC(=O)c2cn(CC)c3nc(C)ccc3c2=O)cc1	none
OCCN(CC#CCC(O)(c1ccccc1)C1CCCC1)CCO (centres undefined)	none
COc1cccc(CNC(=O)CCC2CCCN(C(=O)Cc3ccccc3F)C2)c1 (centres undefined)	none
CCn1c(-c2ccccc2)csc1=Nc1ccc(O)cc1	TRPC4 block -5
CCCN1CCC(=O)N([C@H](CSc2ccccc2)c2ccccc2)CC1	none
CC(=O)c1ccc(OCCCC(=O)NCC(c2ccco2)N(C)C)cc1 (centres undefined)	none
COC(=O)[C@@]12CCCCN1[C@H](c1ccc(-c3ccc(OC)cc3)cc1)[C@@H]1C(=O)N(C)C(=O)[C@@H]12	TRPC4 potent 13
CC(C)(C)c1ccc(N2C(=N)SCC2=O)cc1	TRPC4 potent 33
COC(=O)c1ccc(NC(=O)CN2CCCC2)cc1	none
CC(=O)Nc1cccc(C(=O)OC(C(=O)c2ccc(C)cc2)c2ccccc2)c1 (centres undefined)	TRPC4 potent 17
CCOCC(=O)Nc1nnc(SCCOC)s1	none
CCCCNCc1cc(Cl)c(OCCC)c(OCC)c1	TRPC4 block -7
N=c1oc2ccc(Br)cc2cc1C(=O)NCc1ccc(F)cc1	TRPC4 potent 12
Cn1c(CC(=O)Nc2ccccc2)nnc1SCC(=O)NC1CCCC1	none
N#C/C(N)=C(/C#N)N=Cc1cccc(Cl)c1	TRPC4 potent 11
c1ccc(Cn2c(NCc3ccco3)nc3ccccc32)cc1	TRPC4 block -6
CC(C)=Cc1oc2ccc([N+](=O)[O-])cc2c1N1CCOCC1	none
O=C(NC(=S)NC1CCCC1)c1ccccc1	none
COc1ccc(-n2cc(CNCCCN3CCCC3=O)c(-c3ccccc3Cl)n2)cc1	none
COC(=O)c1ccc(OCC(O)CN2CCc3cc(OC)c(OC)cc3C2c2ccccc2)cc1 (centres undefined)	TRPC4 potent 11
CCCCn1c(N)c(N(CCOC)C(=O)c2ccc(-c3ccc(C(C)=O)cc3)o2)c(=O)[nH]c1=O	TRPC4 potent 92
CCN1CCN(c2ccc(S(=O)(=O)N3CCCCC3)cc2NC(=O)c2cc3ccccc3o2)CC1	TRPC4 potent 18
CC(C)(C)Cc1nc2ccccc2n1CCc1ccccc1	TRPC4 block -7
OCCN1CCN(Cc2ccc3ccccc3c2)CC1	none
CC[n+]1c(/C=C2/C=C(C)CC(C)C2)sc2ccccc21 (centres undefined)	none
Cc1[nH]nc(N2CCCCC2)c1[N+](=O)[O-]	none
Cc1ccc2[nH]c(C(=O)NN=C3CCCCC3)c(-c3ccccc3)c2c1	TRPC4 potent 10
CC(C)CCc1noc(CN2CCN(c3ccc(Cl)cn3)CC2)n1	TRPC4 potent 16
NCCc1nnc(SCc2ccccc2Cl)o1	none
Cc1nn(-c2nc3ccccc3n2Cc2ccccc2)c2c1C(=O)CC(C)(C)C2	TRPC4 block -6
COc1ccccc1/C=C/CN1CCCC(CCC(=O)NCc2ccccc2F)C1 (centres undefined)	TRPC4 block -6, TRPC4 agonist 113
Clc1cccc(COn2c(-c3ccc(Cl)cc3Cl)nc3ncccc32)c1	TRPC4 block -6
CCN(CC)S(=O)(=O)c1ccc(NC(=O)Cn2c(=O)oc3ccccc32)cc1	TRPC4 block -6
O=C1/C(=C/c2ccncc2)SC(=S)N1Cc1ccccc1	TRPC4 potent 12
CC(C)(C)c1csc(NC(=O)Cc2cccs2)n1	TRPC4 potent 69
CC1CN(C)C(C)c2c1oc1ccc([N+](=O)[O-])cc21 (centres undefined)	TRPC4 agonist 115
Cc1ccc(-n2cc(CN3CCC(O)(c4ccccn4)CC3)c(-c3ccc(F)cc3)n2)cc1	TRPC4 agonist 77
O=C(C1CCN(S(=O)(=O)c2cccnc2)CC1)N1CCN(c2ccccc2Cl)CC1	none
O=C(c1ccc2c(c1)OCO2)C1CCCN(Cc2cc(F)ccc2-n2cccn2)C1 (centres undefined)	TRPC4 block -5
COc1ccccc1CCNC(=O)CCCn1nc(C)c2c(C)n(-c3ccc(C)cc3)nc2c1=O	none

Screens from PubChem BioAssay.
